Legend:
Huh-7 = assay: Cytotoxicity against Huh7 cells by MTS assay; assay type: functional; details: Homo sapiens
Outline: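 Cells exposed to compound for 96 h; viability read by MTS tetrazolium reduction (non-radioactive cell proliferation kit); CC50 taken as the 50% cytotoxic concentration.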

Hepatitis C virus = assay: Antiviral activity against HCV replication; assay type: functional, organism-based, Hepacivirus hominis

Structure (SMILES)	CC50 (Huh-7) [µM]	EC90 (Hepatitis C virus) [µM]
C[C@@]1(F)[C@H](O)[C@@H](CO)O[C@H]1n1cnc2c(O)nc(N)nc21	> 100	56
C[C@@]1(F)[C@H](O)[C@@H](CO)O[C@H]1n1cnc2c(N)ncnc21	> 100	> 100
C[C@@]1(F)[C@H](O)[C@@H](CO)O[C@H]1n1cnc2c(Cl)ncnc21	27.1	88.2
C[C@@]1(O)[C@H](O)[C@@H](CO)O[C@H]1n1cnc2c(N)ncnc21	15	1.4
C[C@@]1(F)[C@H](O)[C@@H](CO)O[C@H]1n1cnc2c(Cl)nc(N)nc21	> 100	62.4
C[C@@]1(O)[C@H](O)[C@@H](CO)O[C@H]1n1cnc2c(=O)[nH]c(N)nc21 [2'-B-METHYL-GUANOSINE]	> 100	10.8
